Calls of active or inactive are those of the source. The rule behind the calls is not given here.
Experiments:
[1] = Inhibition of Saccharomyces cerevisiae alpha-glucosidase using p-nitrophenyl-alpha-D-glucopyranoside as substrate preincubated for 10 mins followed by substrate addition measured after 30 mins by microplate reader analysis
Summary of the method: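 α-Glucosidase 0.1 U/mL and p-NPG 1.0 mM in 0.1 M potassium phosphate pH 6.7; samples in DMSO. Inhibitor preincubated with enzyme 10 min at 37 °C, substrate added, 30 min at 37 °C, stopped with 1 M Na2CO3; absorbance 405 nm with blank correction. Five concentrations, triplicate; IC50 as mean ± SEM of three independent experiments.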

Mus musculus [2] = experiment: Antihyperglycemic effect in Kunming mouse assessed as reduction in postprandial blood glucose level at 25 mg/kg, po administered 30 mins before sucrose challenge measured after 30 to 90 mins by oral sucrose tolerance test; assay type: functional, organism-based
Summary of the method: (§1)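 Male/female unspecified Kunming mice, 4–6 weeks old, fasted. Oral dosing suspended in 0.5 % CMC–Na (controls given vehicle alone); sucrose 3 g/kg orally 30 min later. Six mice per group; mean ± SEM, one-way ANOVA with Tukey's or Dunnett's test.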

Mus musculus [3] = experiment: Hypoglycemic effect in Kunming mouse model of STZ-induced diabetes assessed as reduction in fasting blood glucose level at 100 mg/kg, po measured at 7 hrs post dose by glucometry analysis relative to control; assay type: functional; design: scale not given: the % may be the effect or the level left
Summary of the method: (§2)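 STZ-diabetic Kunming mice (single i.p. streptozotocin 100 mg/kg in citrate buffer pH 4.5, fasting; glucose checked day 7), fasted, dosed orally in 0.5 % CMC–Na with vehicle-only controls. Tail-vein glucometer readings at 0, 1.5, 3, 5, 7 and 9 h post-dose; percent change relative to vehicle group. n = 6; mean ± SEM, one-way ANOVA with post-hoc test.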

[4] = Competitive inhibition of Saccharomyces cerevisiae alpha-glucosidase using p-nitrophenyl-alpha-D-glucopyranoside as substrate by Lineweaver-Burk plot analysis
Summary of the method: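 Enzyme kinetics run with rising concentrations of 4-nitrophenyl α-D-glucopyranoside and of inhibitor; mode of inhibition assigned from Lineweaver–Burk plots under Michaelis–Menten kinetics.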

Mus musculus [5] = experiment: Hypoglycemic effect in Kunming mouse model of STZ-induced diabetes assessed as reduction in fasting blood glucose level at 50 mg/kg, po measured at 5 hrs post dose by glucometry analysis relative to control; assay type: functional; design: scale not given: the % may be the effect or the level left; summary of the method: as §2
Mus musculus [6] = experiment: Antihyperglycemic effect in Kunming mouse assessed as reduction in postprandial blood glucose level at 50 and 100 mg/kg, po administered 30 mins before sucrose challenge measured after 30 to 90 mins by oral sucrose tolerance test; assay type: functional, organism-based; summary of the method: as §1
Mus musculus [7] = experiment: Hypoglycemic effect in Kunming mouse model of STZ-induced diabetes assessed as reduction in fasting blood glucose level at 100 mg/kg, po measured at 5 hrs post dose by glucometry analysis relative to control; assay type: functional; design: scale not given: the % may be the effect or the level left; summary of the method: as §2
Mus musculus [8] = experiment: Antihyperglycemic effect in Kunming mouse model of STZ-induced diabetes assessed as reduction in postprandial blood glucose level at 25 mg/kg, po administered 30 mins before sucrose challenge measured after 30 to 90 mins by oral sucrose tolerance test; assay type: functional, organism-based
Summary of the method: (§3)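 Diabetes induced in Kunming mice (4–6 weeks) by single i.p. streptozotocin 100 mg/kg in citrate buffer pH 4.5 under fasting, glucose checked on day 7. Fasted mice dosed orally in 0.5 % CMC–Na (vehicle controls), then sucrose 3 g/kg orally after 30 min; tail-vein glucometer readings at 0–3.0 h post-load. n = 6; mean ± SEM, one-way ANOVA with post-hoc test.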

Mus musculus [9] = experiment: Hypoglycemic effect in Kunming mouse model of STZ-induced diabetes assessed as reduction in fasting blood glucose level at 50 mg/kg, po measured at 9 hrs post dose by glucometry analysis relative to control; assay type: functional; design: scale not given: the % may be the effect or the level left; summary of the method: as §2
Mus musculus [10] = experiment: Hypoglycemic effect in Kunming mouse model of STZ-induced diabetes assessed as reduction in fasting blood glucose level at 100 mg/kg, po measured at 3 hrs post dose by glucometry analysis relative to control; assay type: functional; design: scale not given: the % may be the effect or the level left; summary of the method: as §2
Mus musculus [11] = experiment: Hypoglycemic effect in Kunming mouse model of STZ-induced diabetes assessed as reduction in fasting blood glucose level at 100 mg/kg, po measured at 9 hrs post dose by glucometry analysis relative to control; assay type: functional; design: scale not given: the % may be the effect or the level left; summary of the method: as §2
Mus musculus [12] = experiment: Hypoglycemic effect in Kunming mouse assessed as reduction in fasting blood glucose level at 25 to 100 mg/kg, po measured at 1.5 to 9 hrs post dose by glucometry analysis; assay type: functional, organism-based
Summary of the method: (§4)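 Fasted normal Kunming mice (4–6 weeks) given single oral dose suspended in 0.5 % CMC–Na; control group received vehicle only. Tail-vein glucose measured by glucometer at 0, 1.5, 3, 5, 7 and 9 h after administration. Six mice per group; mean ± SEM, one-way ANOVA followed by Tukey's or Dunnett's test versus control.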

Mus musculus [13] = experiment: Hypoglycemic effect in Kunming mouse model of STZ-induced diabetes assessed as reduction in fasting blood glucose level at 50 mg/kg, po measured at 3 hrs post dose by glucometry analysis relative to control; assay type: functional; design: scale not given: the % may be the effect or the level left; summary of the method: as §2
Mus musculus [14] = experiment: Hypoglycemic effect in Kunming mouse model of STZ-induced diabetes assessed as reduction in fasting blood glucose level at 100 mg/kg, po measured at 1.5 hrs post dose by glucometry analysis relative to control; assay type: functional; design: scale not given: the % may be the effect or the level left; summary of the method: as §2
Mus musculus [15] = experiment: Hypoglycemic effect in Kunming mouse model of STZ-induced diabetes assessed as reduction in fasting blood glucose level at 50 mg/kg, po measured at 7 hrs post dose by glucometry analysis relative to control; assay type: functional; design: scale not given: the % may be the effect or the level left; summary of the method: as §2
Mus musculus [16] = experiment: Antihyperglycemic effect in Kunming mouse model of STZ-induced diabetes assessed as reduction in postprandial blood glucose level at 50 and 100 mg/kg, po administered 30 mins before sucrose challenge measured after 30 to 90 mins by oral sucrose tolerance test; assay type: functional, organism-based; summary of the method: as §3
Mus musculus [17] = experiment: Hypoglycemic effect in Kunming mouse model of STZ-induced diabetes assessed as reduction in fasting blood glucose level at 50 mg/kg, po measured at 1.5 hrs post dose by glucometry analysis relative to control; assay type: functional; design: scale not given: the % may be the effect or the level left; summary of the method: as §2
Mus musculus [18] = experiment: Hypoglycemic effect in Kunming mouse model of STZ-induced diabetes assessed as reduction in fasting blood glucose level at 10 mg/kg, po measured at 1.5 to 9 hrs post dose by glucometry analysis; assay type: functional, organism-based; summary of the method: as §2
Mus musculus [19] = experiment: Hypoglycemic effect in Kunming mouse assessed as reduction in fasting blood glucose level at 10 mg/kg, po measured at 1.5 to 9 hrs post dose by glucometry analysis; assay type: functional, organism-based; summary of the method: as §4

**Q.** Which IC50 [1] does the source give for O=c1c(O)c(-c2cc(O)c(OCCN(CCO)c3ccccc3)c(O)c2)oc2cc(O)cc(O)c12 here?
**A.** The IC50 was 41.1 µM.

**Q.** Which IC50 [1] does the source give for O=c1c(O)c(-c2cc(O)c(OCCOCCO)c(O)c2)oc2cc(O)cc(O)c12 here?
**A.** The IC50 was 43.8 µM.

**Q.** With O=c1c(O)c(-c2cc(O)c(OCCOCCOCCO)c(O)c2)oc2cc(O)cc(O)c12 as the molecule, how does the IC50 [1] read?
**A.** Its IC50 is 233 µM.

**Q.** Which IC50 [1] does the source give for O=C1c2c(O)cc(O)cc2O[C@H](c2cc(O)c(O)c(O)c2)[C@H]1O [AMPELOPSIN] here?
**A.** Its IC50 is 634 µM.

**Q.** Which IC50 [1] does the source give for O=c1c(O)c(-c2cc(O)c(OCCOCCOCCOCCO)c(O)c2)oc2cc(O)cc(O)c12 here?
**A.** Its IC50 is 463 µM.

**Q.** For O=c1c(O)c(-c2cc(O)c(OCCO)c(O)c2)oc2cc(O)cc(O)c12, which IC50 [1] is on record?
**A.** Its IC50 is 84.5 µM.

**Q.** Which IC50 [1] does the source give for C[C@@H]1O[C@@H](Oc2c(-c3cc(O)c(O)c(O)c3)oc3cc(O)cc(O)c3c2=O)[C@H](O)[C@H](O)[C@H]1O here?
**A.** Its IC50 is 838 µM.

**Q.** With Cc1ccc(S(=O)(=O)N(CCO)CCOc2c(O)cc(-c3oc4cc(O)cc(O)c4c(=O)c3O)cc2O)cc1 as the molecule, how does the Activity (Mus musculus [2]) read?
**A.** The Activity was “inactive”.

**Q.** And the Activity (Mus musculus [3])?
**A.** Its Activity is 65.4%.

**Q.** What about the Ki [4] of the same molecule?
**A.** Its Ki is 10.3 µM.

**Q.** And the Activity (Mus musculus [5])?
**A.** The Activity was 47.3%.

**Q.** And the IC50 [1]?
**A.** Its IC50 is 9.3 µM.

**Q.** And the Activity (Mus musculus [6])?
**A.** Its Activity is “Active”.

**Q.** What about the Activity (Mus musculus [7]) of the same molecule?
**A.** Its Activity is 60%.

**Q.** What about the Activity (Mus musculus [8]) of the same molecule?
**A.** Its Activity is “inactive”.

**Q.** What about the Activity (Mus musculus [9]) of the same molecule?
**A.** Its Activity is 61.5%.

**Q.** And the Activity (Mus musculus [10])?
**A.** The Activity was 45.1%.

**Q.** And the Activity (Mus musculus [11])?
**A.** Its Activity is 67.3%.

**Q.** And the Activity (Mus musculus [12])?
**A.** The Activity was “inactive”.

**Q.** What about the Activity (Mus musculus [13]) of the same molecule?
**A.** The Activity was 35.9%.

**Q.** And the Activity (Mus musculus [14])?
**A.** The Activity was 37%.

**Q.** What about the Activity (Mus musculus [15]) of the same molecule?
**A.** The Activity was 59.6%.

**Q.** What about the Activity (Mus musculus [16]) of the same molecule?
**A.** Its Activity is “Active”.

**Q.** And the Activity (Mus musculus [17])?
**A.** Its Activity is 27.8%.

**Q.** For C[C@@H]1O[C@@H](O[C@@H]2[C@@H](O)[C@H](O)[C@H](O[C@H]3[C@H](O)[C@@H](O)C(O)O[C@@H]3CO)O[C@H]2CO)[C@@H](O)[C@H](O)[C@H]1N[C@H]1C=C(CO)[C@@H](O)[C@H](O)[C@H]1O (stereo partly drawn), which IC50 [1] is on record?
**A.** Its IC50 is 720 µM.

**Q.** For O=c1c(O)c(-c2cc(O)c(O)c(O)c2)oc2cc(O)cc(O)c12 [MYRICETIN], which IC50 [1] is on record?
**A.** Its IC50 is 319 µM.

**Q.** For COc1ccc(Cl)cc1C(=O)NCCc1ccc(S(=O)(=O)NC(=O)NC2CCCCC2)cc1, which Activity (Mus musculus [18]) is on record?
**A.** Its Activity is “Active”.

**Q.** And the Activity (Mus musculus [19])?
**A.** Its Activity is “Active”.

From ChEMBL document CHEMBL3769387, “α-Glucosidase inhibition and antihyperglycemic activity of flavonoids from Ampelopsis grossedentata and the flavonoid derivatives” (Bioorg Med Chem, 2016)
